From ChEMBL document CHEMBL1146581, “Induction of apoptosis by xanthones from mangosteen in human leukemia cell lines” (J Nat Prod, 2003)
The source made the active and inactive calls. No cut-off for these calls is given here.

Assays:
HL-60 [1] = assay: Cytotoxicity against human HL60 cells assessed as cell viability after 72 hrs by Trypan blue exclusion test; type: functional, cell-based; settings: HL-60, 72 h
Method in brief: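 HL60 (RIKEN Cell Bank) in RPMI-1640 with 10% heat-inactivated FBS, seeded at 1 × 10^5/mL. Exposed for 72 h to 5–40 µM compound added in DMSO (final 0.1% v/v). Viable cells counted by trypan blue dye exclusion. IC50 read from concentration–growth curves. Means ± SD of three experiments.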

U-937 [2] = assay: Cytotoxicity against human U937 cells assessed as cell viability at 10 uM after 72 hrs by Trypan blue exclusion test; type: functional, cell-based
Method in brief: (§1)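 Leukemia lines (RIKEN Cell Bank) grown in RPMI-1640 with 10% heat-inactivated FBS. Growth curves were followed at 1, 2, 5 and 10 µM compound delivered in DMSO (final 0.1% v/v), with untreated controls. Viable cell number counted by trypan blue dye exclusion in a counting chamber.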

NB-4 [3] = assay: Cytotoxicity against human NB4 cells assessed as cell viability at 5 uM after 72 hrs by Trypan blue exclusion test; type: functional, cell-based; method in brief: as §1
HL-60 [4] = assay: Induction of apoptosis in human HL60 cells assessed as DNA ladder formation at 10 uM after 24 hrs by agarose gel electrophoresis; type: functional, cell-based
NB-4 [5] = assay: Induction of apoptosis in human NB4 cells assessed as DNA ladder formation at 10 uM after 24 hrs by agarose gel electrophoresis; type: functional, cell-based
K562 [6] = assay: Cytotoxicity against human K562 cells assessed as cell viability at 10 uM after 72 hrs by Trypan blue exclusion test; type: functional, cell-based; method in brief: as §1
PBMC = assay: Cytotoxicity against concanavalin A-stimulated human PBMC cells at 10 uM after 72 hrs by Trypan blue exclusion test; type: cell-based
Method in brief: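 Lymphocytes from healthy donors in RPMI-1640 with 10% heat-inactivated FBS, stimulated with concanavalin-A (75 µg/mL) for 48 h, then exposed to compound in DMSO (final 0.1% v/v). Viable cells counted by trypan blue dye exclusion in a counting chamber.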

U-937 [7] = assay: Induction of apoptosis in human U937 cells assessed as nuclear condensation and fragmentation at 10 uM after 24 hrs using Hoechst stain by fluorescence microscopy; type: functional, cell-based
Method in brief: (§2)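 Cells treated 24 h at 10 µM. Hoechst 33342 was added to the medium at 5 µg/mL for 30 min. Cells were then washed in PBS and nuclear condensation/fragmentation was scored by fluorescence microscopy (×400).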

K562 [8] = assay: Induction of apoptosis in human K562 cells assessed as DNA ladder formation at 10 uM after 24 hrs by agarose gel electrophoresis; type: functional, cell-based
NB-4 [9] = assay: Induction of apoptosis in human NB4 cells assessed as nuclear condensation and fragmentation at 10 uM after 24 hrs using Hoechst stain by fluorescence microscopy; type: functional, cell-based; method in brief: as §2
U-937 [10] = assay: Induction of apoptosis in human U937 cells assessed as DNA ladder formation at 10 uM after 24 hrs by agarose gel electrophoresis; type: functional, cell-based
U-937 [11] = assay: Cytotoxicity against human U937 cells assessed as cell viability at 5 uM after 72 hrs by Trypan blue exclusion test; type: functional, cell-based; method in brief: as §1
NB-4 [12] = assay: Cytotoxicity against human NB4 cells assessed as cell viability at 10 uM after 72 hrs by Trypan blue exclusion test; type: functional, cell-based; method in brief: as §1
K562 [13] = assay: Cytotoxicity against human K562 cells assessed as cell viability at 5 uM after 72 hrs by Trypan blue exclusion test; type: functional, cell-based; method in brief: as §1
HL-60 [14] = assay: Induction of apoptosis in human HL60 cells assessed as nuclear condensation and fragmentation at 10 uM after 24 hrs using Hoechst stain by fluorescence microscopy; type: functional, cell-based; method in brief: as §2
K562 [15] = assay: Induction of apoptosis in human K562 cells assessed as nuclear condensation and fragmentation at 10 uM after 24 hrs using Hoechst stain by fluorescence microscopy; type: functional, cell-based; method in brief: as §2
HL-60 [16] = assay: Induction of apoptosis in human HL60 cells assessed as caspase 3 activation at 10 uM by Western blot; type: functional, cell-based
Method in brief: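 HL60 treated with 10 µM over a time course. Lysis was in Tris pH 7.4/NP-40/deoxycholate/SDS buffer with protease inhibitors, 30 min on ice. 10 µg protein was run on a 5–20% SDS gradient gel and blotted to PVDF. The blot was probed overnight at 4 °C with rabbit anti-caspase-3, then HRP anti-rabbit, and detected by ECL. Pro (32 kD) and active (19/17 kD) forms were read.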

CC(C)=CCC/C(C)=C/Cc1c(O)cc2oc3c(O)cccc3c(=O)c2c1O [MANGOSTINONE] was tested, and the IC50 (HL-60 [1]) was 19 µM.

COc1c(O)cc2oc3cc(O)c(CC=C(C)C)c(O)c3c(=O)c2c1CC=C(C)C [MANGOSTIN] was tested, and the Activity (U-937 [2]) was “Active”, the Activity (NB-4 [3]) was “Active” and the IC50 (HL-60 [1]) was 6.8 µM. For the same compound, the Activity (HL-60 [4]) was “Active”, the Activity (NB-4 [5]) was “Active” and the Activity (K562 [6]) was “Active”. The Activity (PBMC) was “Non-toxic”, the Activity (U-937 [7]) was “Active” and the Activity (K562 [8]) was “Active”. The Activity (NB-4 [9]) was “Active”, the Activity (U-937 [10]) was “Active” and the Activity (U-937 [11]) was “Active”. For the same compound, the Activity (NB-4 [12]) was “Active”, the Activity (K562 [13]) was “Active” and the Activity (HL-60 [14]) was “Active”. For the same compound, the Activity (K562 [15]) was “Active” and the Activity (HL-60 [16]) was “Active”.

For COc1cc2oc3cc(O)c(OC)c(CC=C(C)C)c3c(=O)c2c(O)c1CC=C(C)C, the IC50 (HL-60 [1]) was 7.6 µM.

For COc1cc2oc3ccc(O)cc3c(=O)c2c(O)c1CC=C(C)C, the IC50 (HL-60 [1]) was 23.6 µM.

With CC(C)=CCc1c(O)cc2oc3c(CC=C(C)C)c(O)c(O)c(CC=C(C)C)c3c(=O)c2c1O [GARCINONE E] the IC50 (HL-60 [1]) was 15 µM.

Work on CC(C)=CCc1c(O)cc2oc3cc(O)c(O)c(CC=C(C)C)c3c(=O)c2c1O yielded an IC50 (HL-60 [1]) of 6.1 µM.
